# Experimental data collected from several papers.
# Each line is one published result; the experiments were not run side by side.
# FGFR3: Fibroblast growth factor receptor 3 (FGFR3, Homo sapiens, UniProt P22607)
# FGFR3 G697C: Fibroblast growth factor receptor 3 (FGFR3, Homo sapiens, UniProt P22607, G697C)
Structure (SMILES),target,effect on,method,concentration,remaining binding [%]
CN(c1nccc(-c2cnn3ncccc23)n1)C1CC1,FGFR3,binding,,1 µM,98
O=C(c1ccc(Nc2ncc(Cl)c(-c3ccc(Cl)s3)n2)cc1)N1CCC(N2CCCC2)CC1,FGFR3 G697C,binding,competition with immobilised ligand,1 µM,4.9
COc1ccc2cc(OCC3(C(=O)O)CN(C(=O)c4ccc(F)cc4)C3)ccc2c1,FGFR3 G697C,cell-free assay,competition with immobilised ligand,1 µM,88
O=C(c1ccc(Nc2ncc(Cl)c(-c3cc4ccccc4s3)n2)cc1)N1CCC(N2CCCC2)CC1,FGFR3 G697C,binding,competition with immobilised ligand,1 µM,34
c1cnn2ncc(-c3ccnc(N4CCC45COC5)n3)c2c1,FGFR3 G697C,binding,,1 µM,86
O=C(NCc1ncc(C(F)(F)F)cc1Cl)c1ccc2c(c1)C1(CCS(=O)(=O)CC1)[C@H](C1CC1)N2S(=O)(=O)c1ccc(F)cc1,FGFR3 G697C,cell-free assay,competition with immobilised ligand,1 µM,100
O=C(c1ccc(Nc2nccc(-c3cc4ccccc4s3)n2)cc1)N1CCC(N2CCCC2)CC1,FGFR3 G697C,binding,competition with immobilised ligand,1 µM,77
CNC(=O)[C@@H]1CC[C@@H](n2c(-c3ccc4cnccc4c3)nc3ccc(C(=O)NCc4cccc(C(N)=O)c4)cc32)C1,FGFR3,binding,competition with immobilised ligand,1 µM,100
N#Cc1ccccc1CSc1nnc2c(n1)[nH]c1ccccc12,FGFR3,binding,competition with immobilised ligand,10 µM,88
COc1cnc(Nc2cccc(S(N)(=O)=O)c2)nc1N1CCN(c2ccccc2)C(=O)C1,FGFR3,binding,competition with immobilised ligand,1 µM,100
CN(C)C(=O)Cn1cc(-c2nc([C@@](C)(c3ccc(-c4cnc(N)nc4)cc3)C3CC3)no2)cn1,FGFR3 G697C,cell-free assay,competition with immobilised ligand,1 µM,89
C[C@@H]1CN(c2ccc3ncc(-c4ccc5[nH]nc(C6CC6)c5c4)n3n2)C[C@H](C)O1,FGFR3,binding,competition with immobilised ligand,50 nM,100
CCC(=O)N[C@H]1CC[C@@H](C(=O)N(C)c2ccc(-c3nc4ccccc4o3)cc2)C1,FGFR3 G697C,cell-free assay,competition with immobilised ligand,1 µM,100
COc1ncc2cc3ccccc3nc2c1C#N,FGFR3 G697C,cell-free assay,competition with immobilised ligand,5 µM,96
F[C@@H]1CCN(c2nccc(-c3cnn4ncccc34)n2)C1,FGFR3 G697C,binding,,1 µM,79
COCCOc1nc(-c2ccc(Cl)nc2)nc2c1CN(C(=O)c1ncn3ccccc13)CC2,FGFR3 G697C,cell-free assay,competition with immobilised ligand,0.1 µM,100
Cc1cnc(Nc2ccc(C(=O)N3CCC(N4CCCC4)CC3)cc2)nc1-c1cc2ccccc2s1,FGFR3 G697C,binding,competition with immobilised ligand,1 µM,16
CC1CCCN1c1nccc(-c2cnn3ncccc23)n1 (stereo not drawn),FGFR3 G697C,binding,,1 µM,86
C=CC(=O)N1CCC(C(=O)NCC(=O)N2CCN(c3nc(-c4cnc(N)nc4C(F)F)nc(N4CCOCC4)n3)CC2)CC1,FGFR3 G697C,binding,competition with immobilised ligand,1 µM,99
C[C@@H](c1ccc(-n2cnc3c(N)ncnc32)cc1)N1CCc2nn(C)c(Cc3ccccc3)c2C1=O,FGFR3 G697C,binding,competition with immobilised ligand,0.1 µM,96
Nc1ncc2c(n1)-c1c([nH]c3ccc(C#CC4CC4)cc13)CCCC2,FGFR3 G697C,binding,competition with immobilised ligand,1 µM,100
O=C(NCC1CCOCC1)c1n[nH]cc1NC(=O)c1c(F)cccc1F,FGFR3 G697C,binding,competition with immobilised ligand,1 µM,100
N[C@@H]1CCN(c2nccc(-c3cnn4ncccc34)n2)C1,FGFR3,binding,,1 µM,100
O=C(NCCCN1CCOCC1)c1ccc(Nc2nccc(-c3cc4ccccc4s3)n2)cc1,FGFR3 G697C,binding,competition with immobilised ligand,1 µM,79
CN1CCN(c2ccc(Nc3nccc(-c4cccc([N+](=O)[O-])c4)n3)cc2C(F)(F)F)CC1,FGFR3 G697C,binding,,10 µM,63
C[C@@H]1CCN(c2nccc(-c3cnn4ncccc34)n2)C1,FGFR3,binding,,1 µM,90
CCCOc1ccc([C@H]2[C@H](C(=O)O)[C@@H](c3ccc4c(c3)OCO4)CN2CC(=O)Nc2c(CC)cccc2CC)cc1,FGFR3 G697C,cell-free assay,competition with immobilised ligand,1 µM,85
c1cncc(-c2cccc(Nc3nccc(NC4CCCCC4)n3)c2)c1,FGFR3 G697C,binding,competition with immobilised ligand,10 µM,51
O=C(Nc1c[nH]nc1C(=O)NC1CCNCC1)c1cc(F)cc(F)c1,FGFR3 G697C,binding,competition with immobilised ligand,1 µM,100
CN(C)c1nccc(-c2cnc3ncccn23)n1,FGFR3 G697C,binding,,1 µM,99
CCN1CCN(Cc2ccc(C(=O)Nc3ccc(C)c(Oc4ccc5c(c4)CC(=O)N5)c3)cc2C(F)(F)F)CC1,FGFR3,binding,competition with immobilised ligand,1 µM,100
C[C@@H](c1cccc(C#N)c1)n1cc(Cl)cc(C(N)=O)c1=N,FGFR3 G697C,cell-free assay,competition with immobilised ligand,1 µM,79
Cc1cnn2ncc(-c3ccnc(N(C)C)n3)c2c1,FGFR3,binding,,1 µM,100
O=C(NCCCN1CCOCC1)c1ccc(Nc2ncc(Cl)c(-c3ccc(Cl)s3)n2)cc1,FGFR3 G697C,binding,competition with immobilised ligand,1 µM,32
CCCCN(CCCC)C(=O)CN1C[C@@H](c2cc(OC)c3c(c2)OCO3)[C@H](C(=O)O)[C@H]1CC(C)(C)CCC,FGFR3,cell-free assay,competition with immobilised ligand,1 µM,88.5
COc1cnc(Nc2cccc(S(N)(=O)=O)c2)nc1N1CCN(c2ccccc2)CC1,FGFR3,binding,competition with immobilised ligand,1 µM,98
